What was measured:
[1] = target: T1, Adenosine receptor A1 (Homo sapiens) (UniProt P30542); experiment: Displacement of [3H]DPCPX from human adenosine A1 receptor expressed in CHO cell membranes assessed as dissociation rate constant by competition association assay
T1 sequence (whole entry): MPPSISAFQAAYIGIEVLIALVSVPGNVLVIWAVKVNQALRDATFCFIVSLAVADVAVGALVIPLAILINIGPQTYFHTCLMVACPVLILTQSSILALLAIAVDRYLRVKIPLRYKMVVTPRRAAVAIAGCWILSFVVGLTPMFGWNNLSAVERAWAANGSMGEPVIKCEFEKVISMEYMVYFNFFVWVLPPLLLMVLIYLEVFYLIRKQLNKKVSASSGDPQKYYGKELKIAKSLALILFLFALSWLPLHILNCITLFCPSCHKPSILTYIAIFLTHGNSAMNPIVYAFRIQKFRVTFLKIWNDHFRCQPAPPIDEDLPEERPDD
Outline: (§1)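 Competition association assay on CHO cell membranes stably expressing hA1, with [3H]DPCPX as tracer. kon and koff come from these association curves (n ≥ 3, ± SEM). Residence time is shown alongside koff and corresponds to 1/koff in minutes.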

[2] = target: T1, Adenosine receptor A1 (Homo sapiens); experiment: Displacement of [3H]DPCPX from human adenosine A1 receptor expressed in CHO cell membranes assessed as kinetic rate index by measuring ratio of binding at earlier and later time points by competition association assay
Outline: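 Dual-point competition association assay with [3H]DPCPX on CHO membranes stably expressing hA1. Specific binding is read at two time points in the presence of the test ligand. KRI is the ratio of binding at the earlier to the later time point (n = 2; both values reported).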

[3] = target: T1, Adenosine receptor A1 (Homo sapiens); experiment: Displacement of [3H]DPCPX from human adenosine A1 receptor expressed in CHO cell membranes assessed as association rate constant by competition association assay; outline: as §1
[4] = target: T1, Adenosine receptor A1 (Homo sapiens); experiment: Displacement of [3H]DPCPX from human adenosine A1 receptor expressed in CHO cell membranes assessed as residence time by competition association assay; outline: as §1
[5] = target: T1, Adenosine receptor A1 (Homo sapiens); experiment: Displacement of [3H]DPCPX from human adenosine A1 receptor expressed in CHO cell membranes at 1 uM by competition association assay
Adenosine receptor A1 = target: T2, Adenosine receptor A1 (Homo sapiens, UniProt P30542); experiment: Agonist activity at human adenosine A1 receptor expressed in CHO cell membranes by [35S]GTPgammaS binding assay; format: functional
T2 sequence (P30542 whole entry): T1 sequence (whole entry)
Outline: (§2)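 CHO-hA1 membrane homogenates (3 µg) equilibrated 30 min at 25 °C in 50 mM Tris, 100 mM NaCl, 5 mM MgCl2, 1 mM EDTA, 1 mM DTT, 0.05% BSA, pH 7.4, with 3 µM GDP, saponin and ligand over a concentration range. [35S]GTPγS then added (final 0.3 nM) and incubated 90 min at 25 °C. Filtration on GF/B, ice-cold washes, scintillation counting. n = 3.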

[6] = target: Adenosine receptors; A1 & A3 (Homo sapiens) (UniProt P30542+P0DMS8); experiment: Selectivity for human adenosine A1 receptor expressed in CHO cell membranes over human adenosine A3 receptor expressed in CHO cell membrane; format: cell-based
[7] = target: Adenosine receptor A2a (Homo sapiens) (UniProt P29274); experiment: Displacement of [3H]ZM241385 from human adenosine A2A receptor expressed in HEK293 cell membranes at 1 uM by competition association assay
[8] = target: T3, Adenosine receptor A3 (Homo sapiens) (UniProt P0DMS8); experiment: Displacement of [3H]PSB11 from human adenosine A3 receptor expressed in CHO cell membranes at 1 uM by competition association assay
T3 sequence (whole entry): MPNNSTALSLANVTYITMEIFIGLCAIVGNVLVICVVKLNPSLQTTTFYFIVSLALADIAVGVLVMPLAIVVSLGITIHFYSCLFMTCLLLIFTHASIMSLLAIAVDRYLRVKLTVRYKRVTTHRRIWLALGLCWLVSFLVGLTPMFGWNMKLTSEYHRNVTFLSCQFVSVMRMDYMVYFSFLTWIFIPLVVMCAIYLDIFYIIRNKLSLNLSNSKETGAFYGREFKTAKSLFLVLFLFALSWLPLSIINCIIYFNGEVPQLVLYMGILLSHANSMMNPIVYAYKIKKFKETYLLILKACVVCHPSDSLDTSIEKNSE
Outline: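 Single-point screen at 1 µM measuring displacement of specific [3H]PSB11 binding on CHO cell membranes stably expressing human A3 receptors.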

[9] = target: T1, Adenosine receptor A1 (Homo sapiens); experiment: Agonist activity at human adenosine A1 receptor expressed in CHO cell membranes by [35S]GTPgammaS binding assay relative to 100 uM CPA; format: functional; outline: as §2

Adenosine receptor A2a (Homo sapiens), sequence (P29274 whole entry): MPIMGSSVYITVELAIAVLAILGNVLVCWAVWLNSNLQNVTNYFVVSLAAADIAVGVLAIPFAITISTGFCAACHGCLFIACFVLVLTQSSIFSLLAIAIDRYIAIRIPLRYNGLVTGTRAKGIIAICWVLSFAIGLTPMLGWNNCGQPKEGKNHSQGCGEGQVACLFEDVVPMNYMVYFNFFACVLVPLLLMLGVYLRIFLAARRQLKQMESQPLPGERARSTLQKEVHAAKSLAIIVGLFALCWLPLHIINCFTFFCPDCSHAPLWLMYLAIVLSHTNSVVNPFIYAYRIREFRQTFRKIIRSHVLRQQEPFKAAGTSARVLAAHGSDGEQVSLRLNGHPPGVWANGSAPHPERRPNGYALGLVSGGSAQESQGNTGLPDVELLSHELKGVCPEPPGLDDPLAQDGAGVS

## COc1ccc(-c2c(C#N)c(N)nc(SCc3nc(-c4ccc(Cl)cc4)sc3Cl)c2C#N)cc1
[1]
  K: 0.028 min⁻¹
[2]
  Ratio: 1.79
[3]
  K: 1.4 ×10⁶ /M/min
[4]
  TIME: 0.595 h

## N#Cc1c(N)nc(SCc2csc(-c3ccc(Cl)cc3)n2)c(C#N)c1-c1ccc2c(c1)OCO2
[1]
  K: 0.016 min⁻¹
[5]
  inhibition: > 80%
[2]
  Ratio: 2
[3]
  K: 2.4 ×10⁶ /M/min
[4]
  TIME: 1.04 h

## COc1ccc(-c2c(C#N)c(N)nc(SCc3csc(-c4ccc(C)cc4)n3)c2C#N)cc1
[5]
  inhibition: > 80%
[2]
  Ratio: 1.25

## COc1ccc(-c2c(C#N)c(N)nc(SCc3csc(-c4ccc(F)cc4)n3)c2C#N)cc1
[1]
  K: 0.033 min⁻¹
[2]
  Ratio: 1.56
[3]
  K: 4.6 ×10⁶ /M/min
[4]
  TIME: 0.505 h

## COc1ccc(-c2c(C#N)c(N)nc(SCc3csc(-c4ccccc4Cl)n3)c2C#N)cc1
[1]
  K: 0.024 min⁻¹
[5]
  inhibition: > 80%
[2]
  Ratio: 1.53
[3]
  K: 9.4 ×10⁵ /M/min
[4]
  TIME: 0.695 h

## CC(=O)Nc1ccc(-c2nc(SCc3cccc(CCC(=O)N4CCN(C)CC4)n3)nc(N)c2C#N)cc1
[5]
  inhibition: < 80%

## CC(=O)Nc1ccc(-c2nc(SCc3cccc(CCC(=O)N(C)CCN(C)C)n3)nc(N)c2C#N)cc1
[5]
  inhibition: < 80%

## N#Cc1c(N)nc(SCc2coc(-c3ccc(Cl)cc3)n2)c(C#N)c1-c1ccc(O)cc1
[5]
  inhibition: > 80%

## N#Cc1c(N)nc(SCc2ccccc2[N+](=O)[O-])nc1-c1ccc2c(c1)OCO2
[5]
  inhibition: > 80%

## COc1ccc(-c2c(C#N)c(N)nc(SCc3csc(-c4ccc(Br)cn4)n3)c2C#N)cc1
[1]
  K: 0.03 min⁻¹
[5]
  inhibition: > 80%
[2]
  Ratio: 1.71
[3]
  K: 1.4 ×10⁶ /M/min
[4]
  TIME: 0.555 h

## CCNCCN1CCN(C(=O)CCc2cccc(CSc3nc(N)c(C#N)c(-c4ccc(NC(C)=O)cc4)n3)n2)CC1
[5]
  inhibition: < 80%

## N#Cc1c(N)nc(SCc2csc(-c3ccc(Br)cc3)n2)nc1-c1ccc2c(c1)OCO2
[5]
  inhibition: > 80%

## N#Cc1c(NC2CCCCC2)nc(SCc2csc(-c3ccc(Cl)cc3)n2)nc1-c1ccc2c(c1)OCO2
[5]
  inhibition: < 80%

## CCC(CC)Nc1nc(SCc2csc(-c3ccc(Cl)cc3)n2)nc(-c2ccc3c(c2)OCO3)c1C#N
[5]
  inhibition: < 80%

## N#Cc1c(N)nc(SCc2nc(-c3ccc(Cl)cc3)sc2Br)c(C#N)c1-c1ccc2c(c1)OCO2
[5]
  inhibition: > 80%

## COc1ccc(-c2c(C#N)c(N)nc(SCc3csc(-c4ccccc4F)n3)c2C#N)cc1
[5]
  inhibition: > 80%

## N#Cc1c(N)nc(SCc2coc(-c3cccc(F)c3)n2)c(C#N)c1-c1ccc(O)cc1
[5]
  inhibition: > 80%

## COc1ccc(-c2nc(CSc3nc(N)c(C#N)c(-c4ccc5c(c4)OCO5)n3)cs2)cc1
[5]
  inhibition: > 80%

## CC(C)(C)Nc1nc(SCc2csc(-c3ccc(Cl)cc3)n2)nc(-c2ccc3c(c2)OCO3)c1C#N
[5]
  inhibition: < 80%

## COc1ccc(-c2c(C#N)c(N)nc(SCc3csc(-c4ccc(Cl)c(Cl)c4)n3)c2C#N)cc1
[1]
  K: 0.019 min⁻¹
[2]
  Ratio: 2.35
[3]
  K: 1.1 ×10⁶ /M/min
[4]
  TIME: 0.877 h

## N#Cc1c(N)nc(SCc2csc(N3CCOCC3)n2)nc1-c1ccc2c(c1)OCO2
[5]
  inhibition: > 80%

## COc1ccc(-c2c(C#N)c(N)nc(SCc3csc(-c4cccc(F)c4)n3)c2C#N)cc1
[5]
  inhibition: > 80%

## COc1ccc(-c2nc(CSc3nc(N)c(C#N)c(-c4ccc(O)cc4)c3C#N)cs2)cc1
[5]
  inhibition: > 80%

## N#Cc1c(N)nc(SCc2csc(-c3cccc(F)c3)n2)nc1-c1ccc2c(c1)OCO2
[5]
  inhibition: > 80%

## COc1ccc(-c2c(C#N)c(N)nc(SCc3csc(-c4ccc(Cl)cn4)n3)c2C#N)cc1
[1]
  K: 0.035 min⁻¹
[5]
  inhibition: > 80%
[2]
  Ratio: 1.64
[3]
  K: 3.4 ×10⁶ /M/min
[4]
  TIME: 0.477 h

## CC(=O)Nc1ccc(-c2nc(SCc3csc(-c4ccc(Cl)cc4)n3)nc(N)c2C#N)cc1
[5]
  inhibition: > 80%

## COc1ccc(-c2c(C#N)c(N)nc(SCc3csc(-c4ccc(I)cc4)n3)c2C#N)cc1
[1]
  K: 0.011 min⁻¹
[5]
  inhibition: > 80%
[2]
  Ratio: 2.07
[3]
  K: 1.6 ×10⁶ /M/min
[4]
  TIME: 1.51 h

## CC(C)CCNc1nc(SCc2csc(-c3ccc(Cl)cc3)n2)nc(-c2ccc3c(c2)OCO3)c1C#N
[5]
  inhibition: < 80%

## N#Cc1c(N)nc(SCc2csc(-c3ccccc3)n2)c(C#N)c1-c1ccc(O)cc1
[5]
  inhibition: > 80%

## N#Cc1c(NCCc2ccccc2)nc(SCc2csc(-c3ccc(Cl)cc3)n2)nc1-c1ccc2c(c1)OCO2
[5]
  inhibition: < 80%

## N#Cc1c(N)nc(SCc2coc(-c3ccc(F)cc3)n2)nc1-c1ccc2c(c1)OCO2
[5]
  inhibition: > 80%

## N#Cc1c(N)nc(SCc2csc(-c3ccccc3Cl)n2)nc1-c1ccc2c(c1)OCO2
[5]
  inhibition: > 80%

## COc1ccc(-c2nc(CSc3nc(N)c(C#N)c(-c4ccc(OC)cc4)c3C#N)cs2)cc1
[2]
  Ratio: 1.22

## N#Cc1c(N)nc(SCc2coc(-c3ccc(F)cc3)n2)c(C#N)c1-c1ccc(O)cc1
[5]
  inhibition: > 80%

## N#Cc1c(N)nc(SCc2csc(-c3ccc(Cl)cc3)n2)c(C#N)c1-c1ccc(O)cc1
[1]
  K: 0.028 min⁻¹
[5]
  inhibition: > 80%
[2]
  Ratio: 2.07
[3]
  K: 4.3 ×10⁶ /M/min
[4]
  TIME: 0.595 h

## N#Cc1c(N)nc(SCc2csc(-c3ccccc3)n2)nc1-c1ccc2c(c1)OCO2
[5]
  inhibition: > 80%

## N#Cc1c(NCCCc2ccccc2)nc(SCc2csc(-c3ccc(Cl)cc3)n2)nc1-c1ccc2c(c1)OCO2
[5]
  inhibition: < 80%

## N#Cc1c(N)nc(SCc2nc(-c3ccc(Cl)cc3)sc2Cl)c(C#N)c1-c1ccc2c(c1)OCO2
[5]
  inhibition: > 80%

## N#Cc1c(N)nc(SCc2csc(-c3cccc(Cl)c3)n2)c(C#N)c1-c1ccc(O)cc1
[5]
  inhibition: > 80%

## COc1ccc(-c2c(C#N)c(N)nc(SCc3cscn3)c2C#N)cc1
Adenosine receptor A1
  EC50: 1.5 nM
[6]
  Selectivity ratio: > 100
[2]
  Ratio: 1
[7]
  inhibition: 0%
[8]
  inhibition: 50%
[9]
  Emax: 55%

## CCCCNc1nc(SCc2csc(-c3ccc(Cl)cc3)n2)nc(-c2ccc3c(c2)OCO3)c1C#N
[5]
  inhibition: < 80%

## N#Cc1c(N)nc(SCc2csc(C3CCCCC3)n2)nc1-c1ccc2c(c1)OCO2
[5]
  inhibition: > 80%

## N#Cc1c(N)nc(SCc2csc(-c3ccc(F)cc3)n2)c(C#N)c1-c1ccc(O)cc1
[5]
  inhibition: > 80%

## CC(=O)Nc1ccc(-c2nc(SCc3cccc(CCC(=O)N4CCN(CCN(C(C)C)C(C)C)CC4)n3)nc(N)c2C#N)cc1
[5]
  inhibition: < 80%

## Cc1ccc(-c2nc(CSc3nc(N)c(C#N)c(-c4ccc5c(c4)OCO5)n3)cs2)cc1
[5]
  inhibition: > 80%

## N#Cc1c(N)nc(SCc2csc(N3CCOCC3)n2)c(C#N)c1-c1ccc(O)cc1
[5]
  inhibition: > 80%

## N#Cc1c(N)nc(SCc2csc(-c3ccccc3F)n2)nc1-c1ccc2c(c1)OCO2
[5]
  inhibition: > 80%

## COc1ccc(-c2c(C#N)c(N)nc(SCc3csc(-c4ccc(Br)cc4)n3)c2C#N)cc1
[1]
  K: 0.02 min⁻¹
[5]
  inhibition: > 80%
[2]
  Ratio: 1.55
[3]
  K: 2.4 ×10⁶ /M/min
[4]
  TIME: 0.833 h

## N#Cc1c(N)nc(SCc2csc(-c3ccc(Cl)c(Cl)c3)n2)c(C#N)c1-c1ccc(O)cc1
[5]
  inhibition: > 80%

## CCOc1ccc(-c2nc(SCc3csc(-c4ccc(Cl)cc4)n3)nc(N)c2C#N)cc1
[5]
  inhibition: < 80%

## COc1ccc(-c2c(C#N)c(N)nc(SCc3csc(-c4cccc(Cl)c4)n3)c2C#N)cc1
[1]
  K: 0.025 min⁻¹
[5]
  inhibition: > 80%
[2]
  Ratio: 1.6
[3]
  K: 7.7 ×10⁵ /M/min
[4]
  TIME: 0.667 h

## N#Cc1c(N)nc(SCc2csc(-c3ccc(Cl)cc3)n2)nc1-c1ccc(OCCO)cc1
[5]
  inhibition: > 80%

## N#Cc1c(NCc2ccccc2)nc(SCc2csc(-c3ccc(Cl)cc3)n2)nc1-c1ccc2c(c1)OCO2
[5]
  inhibition: < 80%
